# From ChEMBL document CHEMBL4270526, “A novel NAE/UAE dual inhibitor LP0040 blocks neddylation and ubiquitination leading to growth inhibition and apoptosis of cancer cells” (Eur J Med Chem, 2018)
# pIC50: −log10 of the molar value.
# Columns and labels:
# [1] = Hemolytic activity against rabbit erythrocytes assessed as hemolysis at 100 uM measured after 1 hr; type: ADME, cell-based, Oryctolagus cuniculus, Erythrocyte; details: read-out: Activity
# Summary of the method: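 Rabbit erythrocytes pelleted at 3000 rpm for 10 min, washed twice and resuspended in PBS. Mixed 1:1 with 200 μM compound solution in PBS, 1 h at 37 °C. PBS served as 0% and 1% Triton X-100 as 100% hemolysis. After centrifugation, supernatant hemoglobin read at 540 nm; % hemolysis calculated relative to the Triton and PBS controls.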
# AGS [2] = assay: Induction of apoptosis in human AGS cells assessed as late apoptotic cells at 6 uM after 36 hrs by Annexin-V-FITC/propidium iodide staining based flow cytometry (reference value: 1.71%); type: functional
# A549 = assay: Antiproliferative activity against human A549 cells after 48 hrs by CCK8 assay; type: functional, cell-based; details: A549, 48 h
# Summary of the method: (§1)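 Cells seeded at 6 × 10^3 cells/well and left 12 h at 37 °C, 5% CO2. Medium then replaced with serial compound dilutions, bortezomib as positive control. After 48 h, CCK-8 added for 4 h and absorbance read at 450 nm. Three repeats; IC50 from normalized nonlinear regression of inhibition curves.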
# AGS [3] = assay: Synergistic antiproliferative activity against human AGS cells assessed as combination index constant at 1.25 uM after 48 hrs in presence of 5 nM BTZ by CCK8 assay; type: functional
# Summary of the method: (§2)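 AGS cells at 6×10^3/well attached for 12 h, then exposed for 48 h to compound, bortezomib, or both at set concentrations. CCK-8 added for 4 h, then OD read at 450 nm. Inhibition rates E used for q = E(combo)/(E1+E2−E1×E2). Triplicate experiments.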
# [4] = molecular target: Protein kinase C alpha type (Homo sapiens) (UniProt P17252); assay: Inhibition of PKCalpha (unknown origin) at 30 uM relative to control
# AGS [5] = assay: Induction of apoptosis in human AGS cells assessed as early apoptotic cells at 10 uM after 36 hrs by Annexin-V-FITC/propidium iodide staining based flow cytometry (reference value: 4.44%); type: functional
# [6] = Selectivity index, ratio of IC50 for HUVEC to IC50 for human AGS cells; type: toxicity; details: HUVEC versus AGS cells, read-out: Ratio IC50
# AGS [7] = assay: Induction of apoptosis in human AGS cells assessed as necrotic cells at 6 uM after 36 hrs by Annexin-V-FITC/propidium iodide staining based flow cytometry (reference value: 1.01%); type: functional
# AGS [8] = assay: Induction of apoptosis in human AGS cells assessed as live cells at 4 uM after 36 hrs by Annexin-V-FITC/propidium iodide staining based flow cytometry (reference value: 92.84%); type: functional
# AGS [9] = assay: Induction of apoptosis in human AGS cells assessed as necrotic cells at 4 uM after 36 hrs by Annexin-V-FITC/propidium iodide staining based flow cytometry (reference value: 1.01%); type: functional
# AGS [10] = assay: Induction of apoptosis in human AGS cells assessed as late apoptotic cells at 10 uM after 36 hrs by Annexin-V-FITC/propidium iodide staining based flow cytometry (reference value: 1.71%); type: functional
# [11] = molecular target: Cyclin-dependent kinase 2/cyclin E1 (Homo sapiens) (UniProt P24864+P24941); assay: Inhibition of CDK2/cyclin E (unknown origin) at 30 uM relative to control; type: protein-complex assay
# AGS [12] = assay: Synergistic antiproliferative activity against human AGS cells assessed as combination index constant at 1.5 uM after 48 hrs in presence of 5 nM BTZ by CCK8 assay; type: functional; summary of the method: as §2
# [13] = molecular target: T1, NEDD8 activating enzyme (Homo sapiens) (UniProt Q8TBC4+Q13564); assay: Inhibition of NAE in human AGS cells assessed as reduction in Uba3-NEDD8 conjugation level after 24 hrs by Western blot analysis; type: cell-based
# Summary of the method: (§3)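 AGS cells given 2, 4, 6, 8 or 10 μM compound or 0.1% DMSO for 24 h, washed in ice-cold PBS and lysed in RIPA on ice. Equal protein loads run by SDS-PAGE: non-reducing for NEDD8/SUMO/Ub conjugates, reducing for p27, NRF2, CDT1 and cleaved caspase-3. Blotted to PVDF with primary antibody overnight at 4 °C and HRP secondary, ECL detection, densitometry. Three repeats.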
# [14] = molecular target: Tyrosine-protein kinase Lck (Homo sapiens) (UniProt P06239); assay: Inhibition of LCK (unknown origin) at 30 uM relative to control
# Chain of Tyrosine-protein kinase Lck (Homo sapiens) (P06239 2-509 limits assumed): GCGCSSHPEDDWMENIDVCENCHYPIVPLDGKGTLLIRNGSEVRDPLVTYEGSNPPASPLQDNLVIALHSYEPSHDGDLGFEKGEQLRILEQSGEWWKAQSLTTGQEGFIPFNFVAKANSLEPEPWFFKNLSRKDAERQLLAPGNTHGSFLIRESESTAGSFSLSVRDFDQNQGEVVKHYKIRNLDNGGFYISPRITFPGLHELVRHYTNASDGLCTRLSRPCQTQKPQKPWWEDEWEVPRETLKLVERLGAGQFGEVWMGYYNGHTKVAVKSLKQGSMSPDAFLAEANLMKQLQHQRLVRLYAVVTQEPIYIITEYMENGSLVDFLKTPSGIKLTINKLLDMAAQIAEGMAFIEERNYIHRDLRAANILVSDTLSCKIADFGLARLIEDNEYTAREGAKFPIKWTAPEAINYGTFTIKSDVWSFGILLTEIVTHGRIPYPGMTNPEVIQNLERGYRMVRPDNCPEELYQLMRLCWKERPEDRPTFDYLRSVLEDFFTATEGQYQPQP
# AGS [15] = assay: Induction of apoptosis in human AGS cells assessed as late apoptotic cells at 4 uM after 36 hrs by Annexin-V-FITC/propidium iodide staining based flow cytometry (reference value: 1.71%); type: functional
# AGS [16] = assay: Antiproliferative activity against human AGS cells after 48 hrs by CCK8 assay; type: functional, cell-based; summary of the method: as §1
# [17] = molecular target: Serine/threonine-protein kinase Chk2 (Homo sapiens) (UniProt O96017); assay: Inhibition of CHK2 (unknown origin) at 30 uM relative to control
# Chain of Serine/threonine-protein kinase Chk2 (Homo sapiens) (O96017 whole entry): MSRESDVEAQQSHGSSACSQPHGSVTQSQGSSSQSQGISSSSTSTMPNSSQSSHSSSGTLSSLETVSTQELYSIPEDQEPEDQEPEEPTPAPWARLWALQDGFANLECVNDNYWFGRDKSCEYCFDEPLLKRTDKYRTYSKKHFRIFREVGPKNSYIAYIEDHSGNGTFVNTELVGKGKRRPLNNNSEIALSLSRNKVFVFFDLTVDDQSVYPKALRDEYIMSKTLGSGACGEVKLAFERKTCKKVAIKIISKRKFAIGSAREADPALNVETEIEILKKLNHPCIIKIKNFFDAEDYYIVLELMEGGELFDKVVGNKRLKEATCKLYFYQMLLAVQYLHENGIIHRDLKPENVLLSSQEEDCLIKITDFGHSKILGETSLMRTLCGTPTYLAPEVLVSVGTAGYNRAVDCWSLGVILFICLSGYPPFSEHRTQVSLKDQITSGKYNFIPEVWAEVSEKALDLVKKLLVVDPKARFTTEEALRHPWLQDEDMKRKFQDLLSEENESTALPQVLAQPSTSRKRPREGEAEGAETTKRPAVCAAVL
# AGS [18] = assay: Induction of apoptosis in human AGS cells assessed as live cells at 8 uM after 36 hrs by Annexin-V-FITC/propidium iodide staining based flow cytometry (reference value: 92.84%); type: functional
# [19] = molecular target: Serine/threonine-protein kinase B-raf (Homo sapiens) (UniProt P15056); assay: Inhibition of B-raf (unknown origin) at 30 uM relative to control
# Chain of Serine/threonine-protein kinase B-raf (Homo sapiens) (P15056 whole entry): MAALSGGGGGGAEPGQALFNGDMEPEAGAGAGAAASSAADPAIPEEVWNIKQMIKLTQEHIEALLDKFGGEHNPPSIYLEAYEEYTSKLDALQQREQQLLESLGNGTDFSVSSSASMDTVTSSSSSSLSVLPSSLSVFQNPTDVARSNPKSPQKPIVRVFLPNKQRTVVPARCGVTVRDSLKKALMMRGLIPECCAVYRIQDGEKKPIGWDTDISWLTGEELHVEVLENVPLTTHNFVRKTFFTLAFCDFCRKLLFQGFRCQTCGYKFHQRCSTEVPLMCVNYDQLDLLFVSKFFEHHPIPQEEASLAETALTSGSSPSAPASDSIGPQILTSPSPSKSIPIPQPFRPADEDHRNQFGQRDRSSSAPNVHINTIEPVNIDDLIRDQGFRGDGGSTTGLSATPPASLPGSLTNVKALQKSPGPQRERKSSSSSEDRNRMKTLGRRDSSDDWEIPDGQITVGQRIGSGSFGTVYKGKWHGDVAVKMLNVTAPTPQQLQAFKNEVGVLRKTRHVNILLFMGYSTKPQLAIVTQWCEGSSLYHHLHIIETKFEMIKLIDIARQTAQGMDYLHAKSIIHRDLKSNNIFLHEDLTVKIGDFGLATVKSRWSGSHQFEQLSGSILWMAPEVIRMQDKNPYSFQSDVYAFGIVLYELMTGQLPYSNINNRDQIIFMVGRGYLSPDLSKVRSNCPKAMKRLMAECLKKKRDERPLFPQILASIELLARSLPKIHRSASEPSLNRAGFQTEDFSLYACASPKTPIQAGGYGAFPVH
# [20] = Antiproliferative activity against HEK293T cells after 48 hrs by CCK8 assay; type: cell-based, HEK-293T; details: human, read-out: LC50
# AGS [21] = assay: Induction of apoptosis in human AGS cells assessed as early apoptotic cells at 8 uM after 36 hrs by Annexin-V-FITC/propidium iodide staining based flow cytometry (reference value: 4.44%); type: functional
# [22] = Selectivity index, ratio of IC50 for human LO2 cells to IC50 for human AGS cells; type: toxicity; details: LO2 cells versus AGS cells, read-out: Ratio IC50
# [23] = molecular target: RAC-alpha serine/threonine-protein kinase (Homo sapiens) (UniProt P31749); assay: Inhibition of AKT (unknown origin) at 30 uM relative to control
# Chain of RAC-alpha serine/threonine-protein kinase (Homo sapiens) (P31749 whole entry): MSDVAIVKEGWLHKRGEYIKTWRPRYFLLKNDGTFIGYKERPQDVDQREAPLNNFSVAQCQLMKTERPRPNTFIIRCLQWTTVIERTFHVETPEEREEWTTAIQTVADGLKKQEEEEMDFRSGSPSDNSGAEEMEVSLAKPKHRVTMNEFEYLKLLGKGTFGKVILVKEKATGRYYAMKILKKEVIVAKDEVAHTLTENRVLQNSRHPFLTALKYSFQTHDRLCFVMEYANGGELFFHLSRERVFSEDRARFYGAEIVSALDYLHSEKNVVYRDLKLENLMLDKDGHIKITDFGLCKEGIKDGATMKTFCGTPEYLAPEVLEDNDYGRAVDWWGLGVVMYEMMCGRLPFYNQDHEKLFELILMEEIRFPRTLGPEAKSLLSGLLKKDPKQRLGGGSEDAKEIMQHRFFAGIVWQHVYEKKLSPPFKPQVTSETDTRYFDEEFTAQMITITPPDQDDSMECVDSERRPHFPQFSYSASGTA
# AGS [24] = assay: Induction of apoptosis in human AGS cells assessed as live cells at 6 uM after 36 hrs by Annexin-V-FITC/propidium iodide staining based flow cytometry (reference value: 92.84%); type: functional
# AGS [25] = assay: Induction of apoptosis in human AGS cells assessed as live cells at 10 uM after 36 hrs by Annexin-V-FITC/propidium iodide staining based flow cytometry (reference value: 92.84%); type: functional
# [26] = molecular target: T1, NEDD8 activating enzyme (Homo sapiens); assay: Inhibition of NAE in human AGS cells assessed as reduction in Cullins-NEDD8 conjugation level after 24 hrs by Western blot analysis; type: cell-based; summary of the method: as §3
# AGS [27] = assay: Synergistic antiproliferative activity against human AGS cells assessed as combination index constant at 1 uM after 48 hrs in presence of 10 nM BTZ by CCK8 assay; type: functional; summary of the method: as §2
# [28] = Selectivity index, ratio of IC50 for HEK293T cells to IC50 for human AGS cells; type: toxicity; details: HEK293T cells versus AGS cells, read-out: Ratio IC50
# SK-OV-3 = assay: Antiproliferative activity against human SKOV3 cells after 48 hrs by CCK8 assay; type: functional, cell-based; details: SK-OV-3, 48 h; summary of the method: as §1
# [29] = molecular target: Epidermal growth factor receptor (Homo sapiens) (UniProt P00533); assay: Inhibition of EGFR (unknown origin) at 30 uM relative to control
# Chain of Epidermal growth factor receptor (Homo sapiens) (P00533 whole entry): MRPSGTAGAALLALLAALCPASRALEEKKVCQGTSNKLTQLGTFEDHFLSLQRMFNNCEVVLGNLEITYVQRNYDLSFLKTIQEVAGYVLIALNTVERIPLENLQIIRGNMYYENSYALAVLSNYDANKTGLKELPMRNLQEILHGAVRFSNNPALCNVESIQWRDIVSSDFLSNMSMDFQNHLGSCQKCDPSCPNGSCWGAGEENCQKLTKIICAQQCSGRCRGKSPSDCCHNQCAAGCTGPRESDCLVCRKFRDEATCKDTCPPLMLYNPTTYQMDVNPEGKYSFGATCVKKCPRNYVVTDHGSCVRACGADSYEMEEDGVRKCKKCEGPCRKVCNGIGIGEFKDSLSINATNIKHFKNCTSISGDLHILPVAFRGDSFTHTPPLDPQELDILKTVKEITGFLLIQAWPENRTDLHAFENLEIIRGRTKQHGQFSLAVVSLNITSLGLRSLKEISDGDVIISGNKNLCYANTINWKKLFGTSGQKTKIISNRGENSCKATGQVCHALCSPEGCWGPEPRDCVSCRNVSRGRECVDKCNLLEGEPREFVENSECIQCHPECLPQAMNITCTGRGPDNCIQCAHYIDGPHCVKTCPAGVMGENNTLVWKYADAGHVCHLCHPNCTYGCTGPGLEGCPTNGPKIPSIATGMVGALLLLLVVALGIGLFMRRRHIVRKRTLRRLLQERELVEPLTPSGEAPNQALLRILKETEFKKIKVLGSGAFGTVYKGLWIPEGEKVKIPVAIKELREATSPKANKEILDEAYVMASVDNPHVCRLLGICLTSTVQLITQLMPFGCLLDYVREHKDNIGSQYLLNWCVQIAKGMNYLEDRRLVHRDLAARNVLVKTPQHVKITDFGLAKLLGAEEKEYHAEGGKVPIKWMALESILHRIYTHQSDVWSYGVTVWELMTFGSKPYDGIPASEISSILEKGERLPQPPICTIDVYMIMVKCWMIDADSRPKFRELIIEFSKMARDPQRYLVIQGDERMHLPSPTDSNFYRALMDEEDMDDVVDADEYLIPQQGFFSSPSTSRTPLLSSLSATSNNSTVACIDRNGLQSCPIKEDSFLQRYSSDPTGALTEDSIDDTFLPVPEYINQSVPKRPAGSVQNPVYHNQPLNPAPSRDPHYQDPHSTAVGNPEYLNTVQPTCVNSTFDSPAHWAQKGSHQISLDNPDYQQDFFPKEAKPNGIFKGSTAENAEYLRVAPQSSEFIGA
# [30] = molecular target: Aurora kinase A (Homo sapiens) (UniProt O14965); assay: Inhibition of AurA (unknown origin) at 30 uM relative to control
# Chain of Aurora kinase A (Homo sapiens) (O14965 whole entry): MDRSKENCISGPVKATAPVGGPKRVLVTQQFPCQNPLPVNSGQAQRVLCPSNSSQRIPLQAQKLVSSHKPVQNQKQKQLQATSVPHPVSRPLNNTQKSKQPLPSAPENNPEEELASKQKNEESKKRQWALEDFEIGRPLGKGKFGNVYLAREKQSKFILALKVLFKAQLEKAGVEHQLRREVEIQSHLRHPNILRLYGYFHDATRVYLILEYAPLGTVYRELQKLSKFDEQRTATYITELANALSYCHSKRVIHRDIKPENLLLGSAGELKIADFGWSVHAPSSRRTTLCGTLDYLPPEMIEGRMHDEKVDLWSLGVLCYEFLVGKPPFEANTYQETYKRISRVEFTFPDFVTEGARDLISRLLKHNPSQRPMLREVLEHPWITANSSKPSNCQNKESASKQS
compound,measurement,setting,value
O=c1cc(-c2ccc(-c3ccccc3)cc2)c2ccc(N3CCC(NCCc4ccccc4)CC3)cc2o1,"hemolysis at 1 h, 100 µM",[1],< 10%
same,Activity,AGS [2],35.77%
same,pIC50,A549,5.67
same,CI,AGS [3],4.34
same,inhibition,[4],11.5%
same,Activity,AGS [5],38.71%
same,selectivity ratio,[6],14 to 18
same,Activity,AGS [7],3.33%
same,Activity,AGS [8],80.7%
same,Activity,AGS [9],1.03%
same,Activity,AGS [10],44.73%
same,inhibition,[11],4.57%
same,CI,AGS [12],1.15
same,inhibition,[13],Dose-dependent effect
same,inhibition,[14],-2.51%
same,Activity,AGS [15],10.51%
same,pIC50,AGS [16],6.12
same,inhibition,[17],9.44%
same,Activity,AGS [18],9.88%
same,inhibition,[19],1.75%
same,CC50 at 48 h,[20],12900 nM
same,Activity,AGS [21],50.39%
same,selectivity ratio,[22],14 to 18
same,inhibition,[23],9.87%
same,Activity,AGS [24],14.99%
same,Activity,AGS [25],7.4%
same,inhibition,[26],Dose-dependent effect
same,CI,AGS [27],1.14
same,selectivity ratio,[28],14 to 18
same,pIC50,SK-OV-3,5.48
same,inhibition,[29],2.77%
same,inhibition,[30],6.03%
